Results on 18 compounds are retold here after ChEMBL document CHEMBL1140447, “Synthesis and antimuscarinic properties of quinuclidin-3-yl 1,2,3,4-tetrahydroisoquinoline-2-carboxylate derivatives as novel muscarinic receptor antagonists” (J Med Chem, 2005).

Test [1] concerns Rattus norvegicus. In words: Intravenous dose required to inhibit oxotremorine induced salivary secretion in urethane ([…] i.p.) anesthetized male wistar rats. Format: functional. As to conditions: for ED50: Rattus norvegicus, read-out: ID50 (the source's name).
For test [2], the target named is T1, Muscarinic acetylcholine receptor M2 (Rattus norvegicus, UniProt P10980).
T1 sequence (P10980 whole entry): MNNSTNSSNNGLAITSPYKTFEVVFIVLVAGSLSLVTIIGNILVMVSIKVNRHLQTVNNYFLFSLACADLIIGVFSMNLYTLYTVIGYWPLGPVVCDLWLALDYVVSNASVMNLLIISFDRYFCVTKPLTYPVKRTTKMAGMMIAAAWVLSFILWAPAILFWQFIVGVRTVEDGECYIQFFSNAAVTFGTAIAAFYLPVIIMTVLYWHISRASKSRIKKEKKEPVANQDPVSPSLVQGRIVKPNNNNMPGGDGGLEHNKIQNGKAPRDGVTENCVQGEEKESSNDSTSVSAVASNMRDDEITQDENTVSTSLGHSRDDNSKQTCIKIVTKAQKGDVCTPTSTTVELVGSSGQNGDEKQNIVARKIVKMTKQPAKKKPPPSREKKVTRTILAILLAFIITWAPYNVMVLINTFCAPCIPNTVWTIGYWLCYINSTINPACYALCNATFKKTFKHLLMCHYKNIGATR
As to the kind of experiment: Binding affinity for rat heart muscarinic acetylcholine receptor M2 using [3H]quinuclidinyl benzilate.

The subject of test [3] is Rattus norvegicus. As to the kind of experiment: Intravenous dose required to inhibit rhythmic contraction of urinary bladder in urethane (1.0 g/kg s.c.) anesthetized female wistar rats. Format: functional. The essentials:
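Each rat received escalating intravenous doses, giving a dose–response curve per animal. The fall in intravesical pressure was read 5–10 min after each dose. ED30 is the dose that cut peak intravesical pressure by 30%. Values are means ± SEM.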

For test [4], the species on record is Rattus norvegicus. In words: Selectivity index calculated as ID50/ED30.
The test system of test [5] is Rattus norvegicus. As to the kind of experiment: M1 antagonism measured as effect (i.v.) on McN-A343 induced pressor response in pithed rats. Format: functional. As to conditions: iv, read-out: ID50 (the source's name). The essentials: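 Compounds were given iv 15 min before McN-A343 (3 μmol/kg iv) in pithed rats, with the pressor response recorded.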
Test [6] deals with Rattus norvegicus. As to the kind of experiment: M2 antagonism measured as effect (i.v.) on oxotremorine induced bradycardia in pithed rats. Format: functional. The essentials:
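Bradycardia was evoked in pithed rats by an iv oxotremorine dose–response challenge, with compounds given 15 min beforehand. DR10 is the compound dose that shifts the oxotremorine curve 10-fold to the right. Values are reported with 95% confidence limits.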

Where [7] appears, read: Rattus norvegicus, read-out: ED30.

Values joined by “and” are separate entries in the source; they are usually repeats but may differ in a detail not shown here. Equal values may be shown once.

Regarding `O=C(O[C@H]1CN2CCC1CC2)N1CCc2ccccc2[C@H]1c1ccccc1`, the ED50 in test [1] turned out to be 0.12 mg/kg. Besides, the Ki (as a rule, a dissociation constant, usually derived from enzyme kinetics or from competition with a known ligand) in test [2] came to 8.7 nM. The ED30 in test [3] (setting [7]) is 0.036 mg/kg.
In test [2], `O=C(NC(c1ccccc1)c1ccccc1)OC1CN2CCC1CC2` (configuration not stated) gave a Ki of 6.8 nM.
For `O=C(O[C@H]1CN2CCC1CC2)N1CC(O)c2ccccc2C1c1ccccc1` (some centres not stated), in test [2], the Ki is 1800 nM and 480 nM.
The compound `O=C(O[C@H]1CN2CCC1CC2)N1Cc2ccccc2C(c2ccccc2)C1` (some centres not stated) returned an inhibition constant (Ki) in test [2] of more than 1000 nM.
The same measure, in the same setting: to `O=C(O[C@H]1CN2CCC1CC2)N1Cc2ccccc2C1c1ccccc1` (some centres not stated) belongs 440 nM; to `O=C(O[C@H]1CN2CCC1CC2)N1CCc2ccccc2C1c1cccs1` (some centres not stated), 13 nM and 93 nM; to `O=C(O[C@H]1CN2CCC1CC2)N1CCc2ccccc2C1C1CCCCC1` (some centres not stated), 22 nM and 39 nM.
`O=C(O[C@H]1CN2CCC1CC2)N1CCc2ccccc2C1c1ccccc1` (some centres not stated) gave an inhibition constant (Ki) in test [2] of 28 nM.
In turn, `O=C(O[C@@H]1CN2CCC1CC2)N1CCc2ccccc2[C@H]1c1ccccc1` showed a Ki in test [2] of 1600 nM.
In test [2], `O=C(O[C@@H]1CN2CCC1CC2)N1CCc2ccccc2[C@@H]1c1ccccc1` displayed a Ki of 3500 nM.
The same measure, in the same setting: to `O=C(O[C@H]1CN2CCC1CC2)N1C[C@H](O)c2ccccc2[C@H]1c1ccccc1` belongs 1700 nM; to `O=C(O[C@H]1CN2CCC1CC2)N1C[C@@H](O)c2ccccc2[C@@H]1c1ccccc1`, 850 nM.
For `O=C(O[C@H]1CN2CCC1CC2)N1CCc2ccccc2C1c1ccsc1` (single isomer, unassigned; 12a), the ED50 in test [1] worked out at 0.11 mg/kg. Also, the Ki in test [2] was found to be 15 nM. In test [3] (setting [7]), the ED30 came out at 0.016 mg/kg.
`O=C(O[C@H]1CN2CCC1CC2)N1CCc2ccccc2C1c1ccsc1` (single isomer, unassigned; 12b): in test [1], the ED50 turned out to be 1.3 mg/kg. The compound further returned an inhibitory constant (Ki) in test [2] of 110 nM. Moreover, the ED30 in test [3] (setting [7]) was 0.24 mg/kg.
For `NC(=O)C(c1ccccc1)(c1ccccc1)[C@@H]1CCN(CCc2ccc3c(c2)CCO3)C1` [DARIFENACIN], the Selectivity index in test [4] is listed as 1.9. In addition, the ED50 in test [1] came out at 0.11 mg/kg. The ED30 in test [3] (setting [7]) was 0.058 mg/kg.
For the compound `CCN(CC)CC#CCOC(=O)C(O)(c1ccccc1)C1CCCCC1` (configuration not stated) [OXYBUTYNIN], the values for the ED50 in test [5] and in test [1] were 1.1 mg/kg and 0.17 mg/kg, respectively. This compound also showed a DR10 in test [6] of 1.6 mg/kg. The compound further yielded an ID50 in test [1] of 0.17 mg/kg. For the same compound, the ED30 in test [3] and in test [3] (setting [7]) was 0.2 mg/kg throughout.
For `O=C(O[C@H]1CN2CCC1CC2)N1CCc2ccccc2[C@@H]1c1ccccc1` [SOLIFENACIN], the ED50 in test [5] amounted to 2.8 mg/kg; in test [1], 2.1 mg/kg. The compound further yielded a DR10 in test [6] of 4.2 mg/kg. The compound further returned an inhibitory constant (Ki) in test [2] of 120 nM. In test [3] (setting [7]), the ED30 worked out at 0.18 mg/kg.
On to `Cc1ccc(O)c([C@H](CCN(C(C)C)C(C)C)c2ccccc2)c1` [TOLTERODINE], for which the Selectivity index in test [4] was 4.3. Moreover, the ED50 in test [1] was 0.26 mg/kg. Further, the ED30 in test [3] (setting [7]) turned out to be 0.06 mg/kg.
